Three compounds from ChEMBL document CHEMBL2203171, “The use of small molecule probes to study spatially separated stimulus-induced signaling pathways” (Bioorg Med Chem Lett, 2012) can be followed below.

Activity calls are given as the source filed them. The calls are words filed in the database; no cut-off is given here.

Assay type in all cases: cell-based
The target in assay [1] is T1, Toll-like receptor 9 (Mus musculus) (UniProt Q9EQU3).
T1 sequence (whole entry): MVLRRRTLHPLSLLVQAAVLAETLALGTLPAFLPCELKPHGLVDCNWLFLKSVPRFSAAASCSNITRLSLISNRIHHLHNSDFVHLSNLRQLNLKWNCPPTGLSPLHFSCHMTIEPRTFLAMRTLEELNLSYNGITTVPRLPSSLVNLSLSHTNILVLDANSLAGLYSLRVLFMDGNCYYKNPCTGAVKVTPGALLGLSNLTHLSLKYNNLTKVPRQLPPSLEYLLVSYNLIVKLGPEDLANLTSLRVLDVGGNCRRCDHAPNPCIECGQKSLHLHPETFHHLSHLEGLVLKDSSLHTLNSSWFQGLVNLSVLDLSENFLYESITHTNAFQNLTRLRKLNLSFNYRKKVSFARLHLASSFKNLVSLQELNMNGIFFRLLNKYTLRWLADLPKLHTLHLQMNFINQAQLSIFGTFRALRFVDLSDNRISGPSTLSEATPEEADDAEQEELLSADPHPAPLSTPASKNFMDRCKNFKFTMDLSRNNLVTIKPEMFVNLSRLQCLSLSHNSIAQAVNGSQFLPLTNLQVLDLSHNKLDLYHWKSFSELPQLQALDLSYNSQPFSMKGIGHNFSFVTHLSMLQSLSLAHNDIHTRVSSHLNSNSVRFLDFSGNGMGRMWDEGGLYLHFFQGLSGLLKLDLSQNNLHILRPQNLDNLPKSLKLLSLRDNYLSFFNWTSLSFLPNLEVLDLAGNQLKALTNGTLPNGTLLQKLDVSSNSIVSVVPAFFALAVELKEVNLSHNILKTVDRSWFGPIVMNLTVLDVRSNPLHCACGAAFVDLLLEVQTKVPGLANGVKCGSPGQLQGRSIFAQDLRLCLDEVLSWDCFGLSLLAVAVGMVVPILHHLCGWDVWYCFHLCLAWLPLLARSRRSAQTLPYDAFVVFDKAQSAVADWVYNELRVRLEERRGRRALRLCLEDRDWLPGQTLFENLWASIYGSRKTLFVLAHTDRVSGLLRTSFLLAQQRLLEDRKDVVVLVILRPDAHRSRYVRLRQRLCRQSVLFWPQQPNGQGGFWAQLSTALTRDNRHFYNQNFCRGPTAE
In words: Inhibition of MyD88 recruitment to TLR9 in C57BL/6 mouse BMDM cells assessed as inhibition of CpG-induced IkappaBalpha degradation up to 90 mins by Western blot analysis. The procedure, abridged: (§1)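 Bone marrow macrophages from C57BL/6 mice, grown in 70% growth medium (DMEM, 10% FBS) plus 30% L929-conditioned medium and given fresh medium 12-14 h before stimulation. Stimuli: IL-1 40 ng/ml, HKSA ~10^8 cfu/ml, pI:pC 50 μg/ml or CpG 10 μg/ml, ± compound at 10 μM (final) added from a 200x DMSO stock. IκBα and p38 profiled by immunoblot. Three independent experiments, quantitated and normalized.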

Assay [2] addresses Toll-like receptor 2 (Mus musculus) (UniProt Q9QUN7). In words: Inhibition of MyD88 recruitment to TLR2 in C57BL/6 mouse BMDM cells assessed as inhibition of HKSA-induced IkappaBalpha degradation up to 90 mins by Western blot analysis. The gist of the method: as §1
Assay [3] has as its target T2, Inhibitor of nuclear factor kappa-B kinase subunit beta (Mus musculus) (UniProt O88351).
T2 sequence (whole entry): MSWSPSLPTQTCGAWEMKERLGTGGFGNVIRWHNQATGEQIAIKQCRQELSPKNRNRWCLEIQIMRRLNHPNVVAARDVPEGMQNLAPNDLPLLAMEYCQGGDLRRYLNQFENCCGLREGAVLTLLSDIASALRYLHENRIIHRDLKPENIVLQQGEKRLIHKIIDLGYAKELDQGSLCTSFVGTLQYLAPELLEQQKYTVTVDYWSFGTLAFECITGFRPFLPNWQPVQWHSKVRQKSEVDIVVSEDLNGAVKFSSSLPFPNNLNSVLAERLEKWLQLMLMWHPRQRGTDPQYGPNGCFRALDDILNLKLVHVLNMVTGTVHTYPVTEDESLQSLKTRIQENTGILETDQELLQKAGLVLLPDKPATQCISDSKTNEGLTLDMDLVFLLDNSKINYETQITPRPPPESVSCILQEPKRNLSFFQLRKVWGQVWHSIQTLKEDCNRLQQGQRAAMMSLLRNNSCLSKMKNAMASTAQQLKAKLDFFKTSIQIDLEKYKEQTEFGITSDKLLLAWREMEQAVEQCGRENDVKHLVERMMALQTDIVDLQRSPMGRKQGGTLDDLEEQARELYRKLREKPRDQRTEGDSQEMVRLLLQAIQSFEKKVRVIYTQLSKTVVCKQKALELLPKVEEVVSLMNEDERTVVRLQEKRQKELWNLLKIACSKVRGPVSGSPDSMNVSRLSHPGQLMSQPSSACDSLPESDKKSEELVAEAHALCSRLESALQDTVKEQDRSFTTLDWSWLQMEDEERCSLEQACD
Description: Inhibition of IKKbeta in C57BL/6 mouse BMDM cells assessed as inhibition of TNFalpha-induced IkappaBalpha phosphorylation at 25 uM after 5 mins by Western blot analysis. The procedure, abridged:
(§2)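 C57BL/6 marrow-derived macrophages were cultured in 70% growth medium/30% L929-conditioned medium and refreshed 12-14 h before stimulation. Stimuli were TNF 40 ng/ml or LPS 100 ng/ml, ± compound at 25 μM from a 200x DMSO stock. Western blots tracked IKK, p38, IκBα and phospho-RelA. Results from three independent experiments were quantitated and normalized.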

Assay [4] addresses T1, Toll-like receptor 9 (Mus musculus). In words: Inhibition of MyD88 recruitment to TLR9 in C57BL/6 mouse BMDM cells assessed as inhibition of CpG-induced p38 MAPK activity up to 90 mins. The gist of the method:
as §1

Assay [5] deals with T2, Inhibitor of nuclear factor kappa-B kinase subunit beta (Mus musculus). In words: Inhibition of IKKbeta in C57BL/6 mouse BMDM cells assessed as inhibition of LPS-induced MCP1 […] at 25 uM by Northern blot analysis.
For assay [6] the target is unchanged. In words: Inhibition of IKKbeta in C57BL/6 mouse BMDM cells assessed as inhibition of LPS-induced RelA phosphorylation at 25 uM after 5 mins by Western blot analysis. The procedure, abridged: as §2
For assay [7] the target is unchanged. Description: Inhibition of IKKbeta in C57BL/6 mouse BMDM cells assessed as inhibition of LPS-induced phosphorylation at 25 uM after 5 mins by Western blot analysis. The procedure, abridged:
as §2

Assay [8] has the same target. In words: Inhibition of IKKbeta in C57BL/6 mouse BMDM cells assessed as inhibition of LPS-induced IkappaBalpha phosphorylation at 25 uM after 5 mins by Western blot analysis. The gist of the method:
as §2

In assay [9] the target is MAP kinase p38 (Mus musculus) (UniProt P47811+O08911+Q9WUI1+Q9Z1B7). Description: Inhibition of MAPK p38 in C57BL/6 mouse BMDM cells assessed as inhibition of TNFalpha-induced phosphorylation at 50 uM up to 90 mins by Western blot analysis.

Toll-like receptor 2 (Mus musculus), sequence (Q9QUN7 whole entry): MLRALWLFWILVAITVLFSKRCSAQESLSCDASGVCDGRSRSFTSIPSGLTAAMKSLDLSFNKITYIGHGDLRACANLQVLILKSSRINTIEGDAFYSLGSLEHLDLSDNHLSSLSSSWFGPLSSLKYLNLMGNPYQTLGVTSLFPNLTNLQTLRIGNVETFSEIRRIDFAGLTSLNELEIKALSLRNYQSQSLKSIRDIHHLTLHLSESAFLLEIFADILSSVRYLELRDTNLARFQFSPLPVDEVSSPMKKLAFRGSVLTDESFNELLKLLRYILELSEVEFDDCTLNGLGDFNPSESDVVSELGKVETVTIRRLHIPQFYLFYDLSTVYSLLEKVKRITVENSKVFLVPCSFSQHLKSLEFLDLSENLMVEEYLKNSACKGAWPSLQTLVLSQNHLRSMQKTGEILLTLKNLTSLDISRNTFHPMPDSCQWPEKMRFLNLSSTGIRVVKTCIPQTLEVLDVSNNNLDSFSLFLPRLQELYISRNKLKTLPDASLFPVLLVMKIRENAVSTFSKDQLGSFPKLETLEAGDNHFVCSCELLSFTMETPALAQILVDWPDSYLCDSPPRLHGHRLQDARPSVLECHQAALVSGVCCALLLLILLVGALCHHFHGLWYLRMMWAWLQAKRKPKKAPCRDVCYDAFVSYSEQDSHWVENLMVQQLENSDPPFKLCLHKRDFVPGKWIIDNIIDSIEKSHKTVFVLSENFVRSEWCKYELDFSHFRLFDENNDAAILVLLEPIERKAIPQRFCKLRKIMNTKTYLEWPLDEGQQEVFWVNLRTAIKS

With `O=C(CCCCCN1C(=O)CCC1=O)Oc1ccc2cc(C(C(=O)NCc3ccccc3)N(C(=O)Cc3ccc4c(c3)OCO4)C3CC3)ccc2c1` (stereo not given), the inhibition entry in assay [1] and in assay [2] was “Active” in each case. In addition, the inhibition result in [3] is “inactive”.

Turning to `O=C(CCCCCN1C(=O)C=CC1=O)Oc1ccc2cc(C(C(=O)NCc3ccccc3)N(C(=O)Cc3ccc4c(c3)OCO4)C3CC3)ccc2c1` (stereo not given), the inhibition entry in assay [4], in [3] and in assay [9] was “inactive” in each case. Besides, the inhibition entry in assay [1], in assay [2], in assay [5], in assay [6], in assay [7] and in assay [8] was “Active” each time.

Regarding `O=C(CCCCCCCC(=O)ON1C(=O)CCC1=O)Oc1ccc2cc(C(C(=O)NCc3ccccc3)N(C(=O)Cc3ccc4c(c3)OCO4)C3CC3)ccc2c1` (stereo not given), the inhibition result in assay [1] and in assay [2] was “Active” throughout. The inhibition entry in assay [3] was “inactive”.
